Most compounds without a hit are left out; they make up all but 5.9% or so of the library.
Pf Dd2 inh: blocks growth of Plasmodium falciparum Dd2 parasites; P. falciparum Dd2 growth, SYBR Green, 72 h; active compounds read low; activity change, % at 10 µM; actives 2.3% (n = 94,000); AID 1159554; in the data active means activity change below about -80%; inconclusive means no clear call, values can overlap the other calls
IDH1 mut inh: inhibitors of human IDH1 R132H. inhibition, % at 10 µM. O75874. actives 0.18% (n = 70,000). IDH1 R132H reductase, diaphorase/resazurin fluorescence, 60 min; in the data active means inhibition above about 34%; inconclusive means no clear call, values can overlap the other calls; inactive means below about 11%;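 further: 0% = DMSO and 100% = no enzyme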
T cruzi growth-1: blocks T. cruzi growth in NIH3T3 culture; actives 5.9% (n = 77,000); T. cruzi beta-gal in NIH3T3, GalScreen luminescence, 90 h; inhibition, % at 8.34 µM; AID 624255;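 active means mean inhibition above about 93%, with at least 55% of replicates each passing it, limit read from the data, passing the limit was not always enough; inconclusive means only one of those two conditions holds; inactive means neither condition holds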
KDM4C inh: blocks human GASC-1 (KDM4C) demethylase activity; GST-KDM4C 2-372, H3K9me3 peptide, LANCE TR-FRET; inhibition, % at 12.5 µM; actives 0.15% (n = 96,000);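 active means mean replicate inhibition above about 25%, with at least 55% of replicates also reaching it, limit read from the data, passing the limit was not always enough; inconclusive means only one of those two conditions met; inactive means neither condition met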
Target sequence (Q9H3R0 2-372 limits assumed): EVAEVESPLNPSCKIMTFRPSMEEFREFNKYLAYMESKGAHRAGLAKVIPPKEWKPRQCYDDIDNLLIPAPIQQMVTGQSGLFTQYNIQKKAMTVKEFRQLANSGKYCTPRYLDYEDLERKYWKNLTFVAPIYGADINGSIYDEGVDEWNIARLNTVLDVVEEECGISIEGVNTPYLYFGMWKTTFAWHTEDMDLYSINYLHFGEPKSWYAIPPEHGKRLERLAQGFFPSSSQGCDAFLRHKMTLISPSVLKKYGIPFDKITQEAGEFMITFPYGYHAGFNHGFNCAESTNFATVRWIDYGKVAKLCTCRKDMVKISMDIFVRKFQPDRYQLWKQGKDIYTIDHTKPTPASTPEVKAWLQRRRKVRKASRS
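System: N-terminal GST-fused human GASC-1 (KDM4C) fragment, residues 2-372; amount: enzyme final amount 10 nM; incubation: reaction 30 min RT, detection step 1 h RT; medium: HEPES buffer, pH 7.5, plus ascorbate; technique: LANCE TR-FRET, Eu antibody, ULight-streptavidin, EDTA, ex 340 nm, em 618/671 nm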
T cruzi growth-2: blocks T. cruzi growth in NIH3T3 host cells. shares compounds with T cruzi growth-1. T. cruzi beta-gal in NIH3T3, GalScreen luminescence, 90 h. inhibition, % at 8.35 µM. actives 72% (n = 5,600);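 active means mean replicate inhibition above about 95% and at least 55% of replicates individually reaching it, limit read from the data; inconclusive means only one of the two criteria is met; inactive means neither criterion is met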
T cruzi growth-3: blocks T. cruzi growth in NIH3T3 host cells; AID 651740; actives 21% (n = 5,600); inhibition, % at 2.09 µM; T. cruzi beta-gal in NIH3T3, GalScreen luminescence, 90 h; shares compounds with T cruzi growth-1;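 active means mean inhibition above about 95%, with at least 55% of replicates also reaching it, limit read from the data; inconclusive means meets just one of the two conditions; inactive means meets neither condition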;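 further: plate controls were neutral control median for no effect and positive control median for full effect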
3T3 cytotox: cytotoxicity in mouse NIH/3T3 fibroblasts; shares compounds with T cruzi growth-1; NIH/3T3 viability, CellTiter-Glo ATP luminescence, 90 h; cytotoxicity (signal decrease), % at 8.35 µM; actives 14% (n = 5,600); AID 651742;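 active means mean signal decrease across replicates above about 35% based on untreated-well scatter, with enough replicates individually passing, limit read from the data; inconclusive means no rule stated though some were filed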;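 further: 0% = median of neutral control wells and 100% = median of positive control wells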
NIH3T3 tox 2: cytotoxicity in mouse NIH/3T3 fibroblasts; shares compounds with T cruzi growth-1; NIH/3T3 viability, CellTiter-Glo ATP luminescence, 90 h; inhibition, % at 24.9 µM; actives 56% (n = 5,600); AID 651744;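 active means mean loss of cell viability signal at or above a set limit, and enough replicates individually reaching it; inconclusive means meets only the mean limit or only the replicate share; inactive means meets neither condition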;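 further: 0% = median of neutral control wells and 100% = median of positive control wells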
Active calls of the source: *; ! = not confirmed by another sample.

Results for CN(C)C(=O)c1cccc(-c2ccc([C@H]3[C@@H](CO)N4CCCCN(CCC(F)(F)F)C[C@H]34)cc2)c1 ?
Pf Dd2 inh: -17; T cruzi growth-1: 103*; KDM4C inh: -1; T cruzi growth-2: 99*; T cruzi growth-3: 72; 3T3 cytotox: -22; NIH3T3 tox 2: 29

Results for O=C(c1cccc(F)c1)N1CCCCN2[C@H](CO)[C@H](c3ccc(/C=C/c4ccccc4)cc3)[C@H]2C1 ?
Pf Dd2 inh: -58; T cruzi growth-1: 111*; KDM4C inh: -4; T cruzi growth-2: 102*; T cruzi growth-3: 81; 3T3 cytotox: 91*; NIH3T3 tox 2: 104*

How did COc1ccccc1-c1ccc2c(c1)O[C@@H](CN(C)C(=O)c1ccncc1)[C@@H](C)CN([C@H](C)CO)S2(=O)=O do in these assays?
Pf Dd2 inh: -1; IDH1 mut inh: -4; T cruzi growth-1: 105*; KDM4C inh: 0; T cruzi growth-2: 94; T cruzi growth-3: 76; 3T3 cytotox: 4; NIH3T3 tox 2: inconclusive

How did COc1ccc(S(=O)(=O)N(C)C[C@@H]2Oc3ccc(NC(=O)Cc4cn(C)c5ccccc45)cc3C(=O)N([C@@H](C)CO)C[C@@H]2C)cc1 do in these assays?
Pf Dd2 inh: -73; IDH1 mut inh: -6; T cruzi growth-1: 102*; KDM4C inh: -7; T cruzi growth-2: 85; T cruzi growth-3: 27; 3T3 cytotox: -5; NIH3T3 tox 2: 46*

What do the screens show for `CO[C@@H]1CN(C)C(=O)c2ccc(NS(=O)(=O)c3cccc(F)c3)cc2OC[C@@H](C)N(Cc2cc(F)ccc2F)C[C@@H]1C`?
Pf Dd2 inh: -14; IDH1 mut inh: 0; KDM4C inh: 2

How did CC(Oc1ccccc1F)C(=O)Nc1ccccc1[N+](=O)[O-] (stereo not given) do in these assays?
IDH1 mut inh: 0

What do the screens show for `C[C@@H]1CN([C@@H](C)CO)S(=O)(=O)c2ccc(C#Cc3ccccn3)cc2O[C@@H]1CN(C)C`?
Pf Dd2 inh: 22; IDH1 mut inh: 0; KDM4C inh: 0

What do the screens show for `CCN(C[C@H]1[C@H](c2ccccc2)[C@@H](CO)N1C(C)=O)C(=O)c1cccc(F)c1`?
Pf Dd2 inh: -1; T cruzi growth-1: 103*; KDM4C inh: -2; T cruzi growth-2: -12; T cruzi growth-3: -5; 3T3 cytotox: -6; NIH3T3 tox 2: -7

How did Cc1ccc(-c2ccc([C@H]3[C@H](CO)N4CCCCN(S(=O)(=O)c5ccccc5C)C[C@@H]34)cc2)cc1 do in these assays?
Pf Dd2 inh: -48; T cruzi growth-1: 75; KDM4C inh: 0

Results for CCc1cnc(N2[C@@H](C#N)[C@@H](c3ccc(C4=CCCC4)cc3)[C@@H]2CO)s1 ?
Pf Dd2 inh: 5; T cruzi growth-1: 96*; KDM4C inh: 3; T cruzi growth-2: 105*; T cruzi growth-3: 74; 3T3 cytotox: 24; NIH3T3 tox 2: 42*

What do the screens show for `CCC(=O)N1CC2(C1)CN(Cc1ccc(OC)cc1)[C@H](CO)c1[nH]c3cc(OC)ccc3c12`?
Pf Dd2 inh: -64; KDM4C inh: -1

How did O=C(Cn1cnc([N+](=O)[O-])n1)Nc1ccc(Cl)cc1C(F)(F)F do in these assays?
IDH1 mut inh: 0

Results for CN(C)c1ccc2c(c1)[C@@H]1C[C@@H](CC(=O)NCc3ccc(Oc4ccccc4)cc3)O[C@H](CO)[C@@H]1O2 ?
Pf Dd2 inh: -35; IDH1 mut inh: -1; T cruzi growth-1: 52

Screening results: PubChem, Broad Institute
